The text below walks through data of ChEMBL document CHEMBL3734757, “Discovery of novel quinoline-based mTOR inhibitors via introducing intra-molecular hydrogen bonding scaffold (iMHBS): The design, synthesis and biological evaluation” (Bioorg Med Chem, 2015).

Active and inactive are the calls of the source. No cut-off for these calls is given here. A value given as a limit tells only on which side of the number the result lay.

A short description of data set [1]: cells. The settings on record: Homo sapiens, HCT-116, 72 h.
Data set [2] can be described thus: cells. Conditions: Homo sapiens, PC-3, 72 h.
The test system of data set [3] is MCF7. The data set can be described thus: cells. Conditions: Homo sapiens, MCF7, 72 h.
Data set [4] addresses Serine/threonine-protein kinase mTOR (Homo sapiens, UniProt P42345). The data set can be described thus: Inhibition of mTOR (unknown origin) using ULight-4E-BP1 peptide as substrate after 1 hr by lance ultra assay.
In data set [5] the target is T1, Phosphatidylinositol 4,5-bisphosphate 3-kinase catalytic subunit alpha isoform (Homo sapiens, UniProt P42336). Kind of data set: Inhibition of PI3Kalpha (unknown origin) after 1 hr by Kinase-Glo Luminescent assay. (In general: In Kinase-Glo more light means more ATP remaining.)
The target in data set [6] is T2, Phosphatidylinositol 4,5-bisphosphate 3-kinase catalytic subunit beta isoform (Homo sapiens, UniProt P42338). The data set can be described thus: Inhibition of PI3Kbeta (unknown origin) after 1 hr by ADP-Glo Luminescent assay. Put shortly: (§1)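 Purchased PI3Kβ reaction run 1 h at room temperature. An aliquot was moved to a new plate and stopped with an equal volume of ADP-Glo reagent, equilibrated 40 min. Kinase detection reagent added, shaken 1 min, equilibrated 60 min, then luminescence read. Inhibition relative to DMSO (max) and no-enzyme (min) controls; IC50 from four-parameter Hill fit.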
Target sequence in this assay (P42338 whole entry, canonical isoform): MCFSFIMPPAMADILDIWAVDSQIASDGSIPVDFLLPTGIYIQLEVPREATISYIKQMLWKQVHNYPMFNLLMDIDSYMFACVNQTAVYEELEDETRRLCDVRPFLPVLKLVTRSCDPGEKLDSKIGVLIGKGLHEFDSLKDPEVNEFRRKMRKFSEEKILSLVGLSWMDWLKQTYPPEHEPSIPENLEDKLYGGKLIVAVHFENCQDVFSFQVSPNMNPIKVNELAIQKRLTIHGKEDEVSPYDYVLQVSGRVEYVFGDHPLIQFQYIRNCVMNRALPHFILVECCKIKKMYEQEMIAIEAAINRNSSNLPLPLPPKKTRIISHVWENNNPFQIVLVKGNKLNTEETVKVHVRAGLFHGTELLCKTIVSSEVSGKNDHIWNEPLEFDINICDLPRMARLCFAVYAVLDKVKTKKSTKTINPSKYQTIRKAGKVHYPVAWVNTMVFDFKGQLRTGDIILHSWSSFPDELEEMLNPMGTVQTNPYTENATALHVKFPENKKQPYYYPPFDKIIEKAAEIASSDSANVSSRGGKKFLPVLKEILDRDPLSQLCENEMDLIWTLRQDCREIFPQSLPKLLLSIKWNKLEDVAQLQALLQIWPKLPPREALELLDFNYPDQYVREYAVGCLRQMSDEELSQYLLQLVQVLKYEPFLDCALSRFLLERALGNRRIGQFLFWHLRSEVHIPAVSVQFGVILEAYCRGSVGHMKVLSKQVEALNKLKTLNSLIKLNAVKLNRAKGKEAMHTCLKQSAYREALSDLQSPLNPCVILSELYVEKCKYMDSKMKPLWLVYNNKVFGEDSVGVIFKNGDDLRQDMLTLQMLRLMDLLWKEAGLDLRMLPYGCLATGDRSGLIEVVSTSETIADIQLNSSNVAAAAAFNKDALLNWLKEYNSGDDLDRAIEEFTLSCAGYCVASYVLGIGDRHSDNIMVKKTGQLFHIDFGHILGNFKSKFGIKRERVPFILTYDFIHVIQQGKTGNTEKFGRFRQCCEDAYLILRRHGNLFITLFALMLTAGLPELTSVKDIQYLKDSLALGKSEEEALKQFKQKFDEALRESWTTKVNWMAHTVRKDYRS
(In general: ADP-Glo turns the ADP formed in a reaction into a luminescent signal.)

Data set [7] has as its target T3, Phosphatidylinositol 4,5-bisphosphate 3-kinase catalytic subunit gamma isoform (Homo sapiens, UniProt P48736). The data set can be described thus: Inhibition of PI3Kgamma (unknown origin) after 1 hr by ADP-Glo Luminescent assay.
Target sequence in this assay (P48736 whole entry, canonical isoform): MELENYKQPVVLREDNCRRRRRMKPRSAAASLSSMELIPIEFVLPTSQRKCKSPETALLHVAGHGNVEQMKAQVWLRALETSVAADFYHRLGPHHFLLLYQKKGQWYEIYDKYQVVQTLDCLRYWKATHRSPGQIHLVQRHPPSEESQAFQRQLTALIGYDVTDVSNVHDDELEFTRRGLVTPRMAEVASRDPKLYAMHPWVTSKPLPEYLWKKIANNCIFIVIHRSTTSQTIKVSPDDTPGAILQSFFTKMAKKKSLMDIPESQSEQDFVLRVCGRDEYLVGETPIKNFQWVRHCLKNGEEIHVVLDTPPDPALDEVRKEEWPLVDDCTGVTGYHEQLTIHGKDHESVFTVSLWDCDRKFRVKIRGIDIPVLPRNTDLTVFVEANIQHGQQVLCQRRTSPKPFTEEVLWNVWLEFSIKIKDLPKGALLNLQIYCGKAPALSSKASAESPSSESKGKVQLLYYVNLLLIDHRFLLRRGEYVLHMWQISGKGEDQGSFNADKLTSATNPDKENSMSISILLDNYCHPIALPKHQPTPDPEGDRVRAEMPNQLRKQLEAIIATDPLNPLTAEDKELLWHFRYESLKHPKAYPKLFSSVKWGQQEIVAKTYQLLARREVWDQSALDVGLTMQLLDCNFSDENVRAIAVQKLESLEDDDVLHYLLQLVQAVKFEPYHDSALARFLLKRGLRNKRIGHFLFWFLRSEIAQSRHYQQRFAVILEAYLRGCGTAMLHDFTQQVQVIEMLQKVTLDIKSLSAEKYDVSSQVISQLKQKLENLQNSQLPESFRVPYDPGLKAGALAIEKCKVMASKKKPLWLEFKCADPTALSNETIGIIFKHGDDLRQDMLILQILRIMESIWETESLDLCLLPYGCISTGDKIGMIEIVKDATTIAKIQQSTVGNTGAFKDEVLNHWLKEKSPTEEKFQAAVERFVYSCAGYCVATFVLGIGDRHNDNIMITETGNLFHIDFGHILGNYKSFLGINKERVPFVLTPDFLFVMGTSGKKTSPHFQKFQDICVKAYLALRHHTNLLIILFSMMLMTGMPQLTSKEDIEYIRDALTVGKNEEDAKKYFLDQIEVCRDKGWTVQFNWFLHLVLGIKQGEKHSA
Data set [8] deals with T4, Phosphatidylinositol 4,5-bisphosphate 3-kinase catalytic subunit delta isoform (Homo sapiens, UniProt O00329).
T4 sequence (O00329 whole entry): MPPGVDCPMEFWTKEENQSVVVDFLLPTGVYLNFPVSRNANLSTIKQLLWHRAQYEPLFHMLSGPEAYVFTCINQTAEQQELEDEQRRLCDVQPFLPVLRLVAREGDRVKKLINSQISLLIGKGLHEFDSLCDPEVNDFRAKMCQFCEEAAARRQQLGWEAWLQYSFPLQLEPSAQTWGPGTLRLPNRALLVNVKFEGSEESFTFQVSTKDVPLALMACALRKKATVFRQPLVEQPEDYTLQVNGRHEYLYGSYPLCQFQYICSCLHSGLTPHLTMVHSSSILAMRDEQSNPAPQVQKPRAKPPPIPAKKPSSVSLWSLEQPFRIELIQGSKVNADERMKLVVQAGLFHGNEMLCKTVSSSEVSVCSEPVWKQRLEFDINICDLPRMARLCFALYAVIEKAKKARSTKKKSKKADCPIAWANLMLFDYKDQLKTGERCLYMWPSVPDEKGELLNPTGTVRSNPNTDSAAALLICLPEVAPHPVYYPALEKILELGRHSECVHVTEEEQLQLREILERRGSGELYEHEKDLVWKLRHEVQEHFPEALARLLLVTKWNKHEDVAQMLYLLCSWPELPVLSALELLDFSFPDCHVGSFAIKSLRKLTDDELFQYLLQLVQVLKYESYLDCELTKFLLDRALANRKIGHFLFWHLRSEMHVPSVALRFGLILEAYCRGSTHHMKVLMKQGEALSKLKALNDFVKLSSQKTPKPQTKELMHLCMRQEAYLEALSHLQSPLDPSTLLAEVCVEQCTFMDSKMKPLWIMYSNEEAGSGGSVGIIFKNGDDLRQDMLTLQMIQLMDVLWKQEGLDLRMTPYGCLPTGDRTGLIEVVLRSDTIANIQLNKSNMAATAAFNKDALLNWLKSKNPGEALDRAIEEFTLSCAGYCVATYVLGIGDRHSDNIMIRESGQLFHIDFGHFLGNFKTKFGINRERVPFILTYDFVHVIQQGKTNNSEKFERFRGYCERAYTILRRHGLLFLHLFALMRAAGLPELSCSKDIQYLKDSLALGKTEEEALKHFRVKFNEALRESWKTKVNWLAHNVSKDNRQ
The data set can be described thus: Inhibition of PI3Kdelta (unknown origin) after 1 hr by ADP-Glo Luminescent assay.

For data set [9], the system named is MCF7. Kind of data set: Inhibition of mTORC1/2 in human MCF7 cells assessed as downregulation of pAKT(Ser473) and pS6(Ser235) at 0.5 uM after 2 hrs by Western blot analysis. The class given is cell-based. On the technique in general: A western blot detects proteins with antibodies after separation by electrophoresis.
Data set [10] has as its system MCF7. The data set can be described thus: Inhibition of mTORC2 in human MCF7 cells assessed as downregulation of pAKT(Ser473) at 0.1 uM after 2 hrs by Western blot analysis.
Data set [11] addresses T1, Phosphatidylinositol 4,5-bisphosphate 3-kinase catalytic subunit alpha isoform. The data set can be described thus: Inhibition of PI3Kalpha (unknown origin) at 1 uM after 1 hr by Kinase-Glo Luminescent assay. Summed up:
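Purchased PI3Kα in buffer of 50 mM HEPES pH 7.5, 3 mM MgCl2, 1 mM EDTA, 100 mM NaCl, 0.03% CHAPS, 2 mM DTT; substrate PIP2 plus ATP. Reaction 1 h at room temperature, stopped with Kinase-Glo reagent, 15 min equilibration, luminescence read. Percent inhibition from no-enzyme and DMSO controls; IC50 from four-parameter Hill fit.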

In data set [12] the target is T2, Phosphatidylinositol 4,5-bisphosphate 3-kinase catalytic subunit beta isoform. Kind of data set: Inhibition of PI3Kbeta (unknown origin) at 1 uM after 1 hr by ADP-Glo Luminescent assay. Put shortly: as §1
Target sequence in this assay (P42338 whole entry, looked up, canonical isoform): as the sequence (P42338 whole entry, canonical isoform) above
The target in data set [13] is T3, Phosphatidylinositol 4,5-bisphosphate 3-kinase catalytic subunit gamma isoform. The data set can be described thus: Inhibition of PI3Kgamma (unknown origin) at 1 uM after 1 hr by ADP-Glo Luminescent assay.
Target sequence in this assay (P48736 whole entry, looked up, canonical isoform): as the sequence (P48736 whole entry, canonical isoform) above
Data set [14] concerns MCF7. Kind of data set: Inhibition of mTORC2 in human MCF7 cells assessed as downregulation of pAKT(Ser473) at 0.5 uM after 2 hrs by Western blot analysis. In kind it is cell-based.
In a further data set the target is mTORC1 (Homo sapiens) (UniProt P42345+Q8N122+Q9BVC4). The settings on record: MCF7, 0.5 uM.
Data set [15] concerns the target T5, Phosphatidylinositol 4,5-bisphosphate 3-kinase catalytic subunit delta isoform (Homo sapiens) (UniProt O00329).
T5 sequence (whole entry): T4 sequence (O00329 whole entry)
The data set can be described thus: Inhibition of PI3Kdelta (unknown origin) at 1 uM after 1 hr by ADP-Glo Luminescent assay.

The nature of data set [16]: Metabolic stability in simulated gastric fluid after 45 mins. In kind it is ADME. Conditions: simulated gi fluid, 0.75 h.
The nature of data set [17]: Metabolic stability in simulated intestinal fluid after 45 mins. In kind it is ADME. The settings on record: simulated gi fluid, 0.75 h.
The nature of data set [18]: Metabolic stability in rat liver microsomes after 30 mins. In kind it is ADME. Conditions: read-out: Stability.
A short description of data set [19]: Metabolic stability in human liver microsomes after 30 mins. The class given is ADME. The settings on record: read-out: Stability.
A short description of data set [20]: Metabolic stability in human liver microsomes after 60 mins. In kind it is ADME. The settings on record: read-out: Stability.

T1 sequence (P42336 whole entry, canonical isoform): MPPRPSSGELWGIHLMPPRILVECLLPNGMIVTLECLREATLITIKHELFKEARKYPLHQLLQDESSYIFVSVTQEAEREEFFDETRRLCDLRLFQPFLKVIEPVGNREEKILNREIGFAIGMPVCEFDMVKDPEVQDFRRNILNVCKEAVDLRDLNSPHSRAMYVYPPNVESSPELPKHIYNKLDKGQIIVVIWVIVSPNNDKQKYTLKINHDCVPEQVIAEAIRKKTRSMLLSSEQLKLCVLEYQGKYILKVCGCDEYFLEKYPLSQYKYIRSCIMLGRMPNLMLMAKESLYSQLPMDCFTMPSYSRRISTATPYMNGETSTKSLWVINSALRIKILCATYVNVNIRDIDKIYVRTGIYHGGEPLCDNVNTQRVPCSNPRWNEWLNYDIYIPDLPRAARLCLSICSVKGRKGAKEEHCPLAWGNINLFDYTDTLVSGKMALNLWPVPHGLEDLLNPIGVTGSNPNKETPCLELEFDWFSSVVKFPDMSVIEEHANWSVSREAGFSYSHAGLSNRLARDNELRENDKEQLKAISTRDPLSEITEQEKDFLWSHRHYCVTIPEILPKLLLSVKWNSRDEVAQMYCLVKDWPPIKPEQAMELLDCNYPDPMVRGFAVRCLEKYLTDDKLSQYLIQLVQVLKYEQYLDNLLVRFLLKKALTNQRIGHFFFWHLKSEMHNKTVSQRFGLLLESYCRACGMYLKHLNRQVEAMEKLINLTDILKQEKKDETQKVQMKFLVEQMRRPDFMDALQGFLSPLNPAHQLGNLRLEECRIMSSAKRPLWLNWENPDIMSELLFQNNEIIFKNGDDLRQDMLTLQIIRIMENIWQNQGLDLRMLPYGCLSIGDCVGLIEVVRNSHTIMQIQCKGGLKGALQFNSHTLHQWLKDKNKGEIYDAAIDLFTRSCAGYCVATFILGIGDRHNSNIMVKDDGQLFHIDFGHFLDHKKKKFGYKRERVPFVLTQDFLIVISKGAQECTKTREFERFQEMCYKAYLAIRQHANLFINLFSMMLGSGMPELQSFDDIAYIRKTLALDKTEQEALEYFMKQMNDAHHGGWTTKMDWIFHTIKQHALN
mTORC1 (Homo sapiens), sequence (Q8N122 whole entry, looked up, other chains not shown, canonical isoform): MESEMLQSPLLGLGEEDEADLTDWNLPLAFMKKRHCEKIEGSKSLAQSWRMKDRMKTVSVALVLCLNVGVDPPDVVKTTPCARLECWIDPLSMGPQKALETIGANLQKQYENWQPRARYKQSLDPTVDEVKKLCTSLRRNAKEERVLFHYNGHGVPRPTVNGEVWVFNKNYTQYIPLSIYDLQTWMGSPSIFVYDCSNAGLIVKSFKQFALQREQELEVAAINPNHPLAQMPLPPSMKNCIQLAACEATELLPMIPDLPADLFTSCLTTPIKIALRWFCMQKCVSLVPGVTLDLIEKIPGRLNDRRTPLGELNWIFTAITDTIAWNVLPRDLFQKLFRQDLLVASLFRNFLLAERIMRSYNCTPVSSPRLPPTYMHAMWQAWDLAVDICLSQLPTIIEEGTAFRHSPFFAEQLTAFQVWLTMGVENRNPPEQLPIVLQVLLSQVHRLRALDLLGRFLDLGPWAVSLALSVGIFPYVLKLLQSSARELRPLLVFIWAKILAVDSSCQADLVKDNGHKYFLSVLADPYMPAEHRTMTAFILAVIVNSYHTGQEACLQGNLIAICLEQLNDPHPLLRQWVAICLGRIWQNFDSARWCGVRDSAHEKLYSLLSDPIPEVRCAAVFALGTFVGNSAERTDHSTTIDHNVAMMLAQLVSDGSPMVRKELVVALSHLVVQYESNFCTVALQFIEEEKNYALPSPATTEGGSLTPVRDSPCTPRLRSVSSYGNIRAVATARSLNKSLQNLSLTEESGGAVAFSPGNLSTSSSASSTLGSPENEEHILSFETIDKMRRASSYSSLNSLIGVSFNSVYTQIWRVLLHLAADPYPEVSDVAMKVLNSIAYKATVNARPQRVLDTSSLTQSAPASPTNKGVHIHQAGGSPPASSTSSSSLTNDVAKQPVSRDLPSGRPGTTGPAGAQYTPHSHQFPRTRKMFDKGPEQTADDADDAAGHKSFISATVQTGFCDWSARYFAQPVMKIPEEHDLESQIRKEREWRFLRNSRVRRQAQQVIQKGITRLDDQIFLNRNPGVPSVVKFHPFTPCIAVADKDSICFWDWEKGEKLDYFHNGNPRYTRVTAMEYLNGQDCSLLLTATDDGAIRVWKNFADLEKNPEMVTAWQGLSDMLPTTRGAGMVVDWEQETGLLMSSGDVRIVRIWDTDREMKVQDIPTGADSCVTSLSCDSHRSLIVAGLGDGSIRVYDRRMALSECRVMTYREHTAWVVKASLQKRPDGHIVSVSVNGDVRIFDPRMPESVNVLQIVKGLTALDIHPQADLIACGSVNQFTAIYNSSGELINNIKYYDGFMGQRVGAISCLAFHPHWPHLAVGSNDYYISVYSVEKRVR
mTORC1 (Homo sapiens), sequence (Q9BVC4 whole entry, looked up, other chains not shown, canonical isoform): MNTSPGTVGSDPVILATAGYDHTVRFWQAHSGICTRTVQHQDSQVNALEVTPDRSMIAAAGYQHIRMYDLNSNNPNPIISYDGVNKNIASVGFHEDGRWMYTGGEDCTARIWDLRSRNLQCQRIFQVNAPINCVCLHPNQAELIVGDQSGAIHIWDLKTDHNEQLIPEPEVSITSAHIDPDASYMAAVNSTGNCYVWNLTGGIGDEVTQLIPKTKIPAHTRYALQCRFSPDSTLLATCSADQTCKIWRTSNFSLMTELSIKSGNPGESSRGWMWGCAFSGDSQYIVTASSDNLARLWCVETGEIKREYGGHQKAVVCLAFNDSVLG

The IC50 is the concentration needed to halve the response being measured. Low readings indicate greater potency in that assay, high ones weaker potency in that assay. As for `CNC(=O)c1cnc2ccc(-c3cnc4ccccc4c3)cc2c1Nc1ccc(C(C)(C)C#N)cc1`, the IC50 worked out at 8.73 µM in “cells [1]”, 7.12 µM in the data set “cells [2]” and 1.3 µM in the data set on MCF7 [3].
For `CN1CCN(CC(=O)N2CCN(c3ccc(Nc4c(C(N)=O)cnc5ccc(-c6cnc7ccccc7c6)cc45)cc3C(F)(F)F)CC2)CC1`, the IC50 in the data set “cells [1]” stood at 0.97 µM; in the data set “cells [2]”, 0.99 µM; with MCF7 [3], 0.44 µM.
As a reminder, the inhibition is the change of the read-out against control, counted positive when it falls. As to `CC(=O)N1CCN(c2ccc(Nc3c(C(N)=O)cnc4ccc(-c5cnc6ccccc6c5)cc34)cc2C(F)(F)F)CC1`, the IC50 in data set [4] was 0.031 µM; in data set [5], 2.43 µM; in [6], above 5 µM; in data set [7] it was 0.939 µM; in data set [8], above 5 µM; in the data set “cells [1]” it was 1.29 µM. For the same compound, the results for the IC50 in “cells [2]” and in the data set with MCF7 [3] were 3.9 µM and 0.44 µM, respectively. The inhibition result with MCF7 [9] and in the data set with MCF7 [10] was “Active” each time.
In the case of `O=C(NC1CC1)c1cnc2ccc(-c3cnc4ccccc4c3)cc2c1Nc1ccc(N2CCNCC2)c(C(F)(F)F)c1`, the IC50 in data set [4] was above 3 µM.
Turning to `CC(C)(C#N)c1ccc(Nc2c(C(N)=O)cnc3ccc(-c4cnc5ccccc5c4)cc23)cc1`, the IC50 is 0.033 µM in [4], 4.56 µM in “cells [1]”, 2.82 µM in the data set “cells [2]” and 0.95 µM with MCF7 [3]. Further, the inhibition in [11] is 26.9%; in [12] it was 10.3%; in data set [13], -2.4%.
As to `CC(C)(C#N)c1ccc(Nc2c(C(N)=O)cnc3ccc(-c4ccc(N)nc4)cc23)cc1`, the IC50 in “cells [1]” worked out at 0.67 µM; in “cells [2]”, 0.83 µM; with MCF7 [3] it was 0.52 µM.
As to `CO[C@H]1C[C@@H]2CC[C@@H](C)[C@@](O)(O2)C(=O)C(=O)N2CCCC[C@H]2C(=O)O[C@H]([C@H](C)C[C@@H]2CC[C@@H](O)[C@H](OC)C2)CC(=O)[C@H](C)/C=C(\C)[C@@H](O)[C@@H](OC)C(=O)[C@H](C)C[C@H](C)/C=C/C=C/C=C/1C`, the inhibition result in the data set on MCF7 [14] was “inactive”. Besides, the inhibition entry on mTORC1 (Homo sapiens) is “Active”.
For the compound `Cn1c(=O)n(-c2ccc(C(C)(C)C#N)cc2)c2c3cc(-c4cnc5ccccc5c4)ccc3ncc21` [DACTOLISIB], the IC50 came to 0.2 µM in the data set “cells [1]”, 0.21 µM in “cells [2]” and 0.05 µM in the data set on MCF7 [3].
In the case of `Cn1nccc1-c1ccc2ncc(C(N)=O)c(Nc3ccc(C(C)(C)C#N)cc3)c2c1`, the IC50 is 17.3 µM in “cells [1]”, above 50 µM in “cells [2]” and 1.25 µM in the data set with MCF7 [3].
The corresponding values for `CS(=O)(=O)N1CCN(c2ccc(Nc3c(C(N)=O)cnc4ccc(-c5cnc6ccccc6c5)cc34)cc2C(F)(F)F)CC1` are 1 µM, 3.73 µM and 0.36 µM.
On to `NC(=O)c1cnc2ccc(-c3ccc(N)nc3)cc2c1Nc1cccc(C(F)(F)F)c1`, for which the IC50 stood at 1.83 µM in “cells [1]”, 1.08 µM in the data set “cells [2]” and 0.41 µM in the data set on MCF7 [3].
Turning to `NC(=O)c1cnc2ccc(-c3cnc4ccccc4c3)cc2c1Nc1cccc(C(F)(F)F)c1`, the IC50 amounted to 3.17 µM in “cells [1]”, 6.39 µM in the data set “cells [2]” and 0.6 µM in the data set on MCF7 [3].
Consider `COc1ccc(-c2ccc3ncc(C(N)=O)c(Nc4ccc(N5CCNCC5)c(C(F)(F)F)c4)c3c2)cn1`, for which the IC50 came out at 2.05 µM in the data set “cells [1]”, 0.99 µM in “cells [2]” and 0.78 µM in the data set on MCF7 [3].
As to `Cl.NC(=O)c1cnc2ccc(-c3cnc4ccccc4c3)cc2c1Nc1ccc(N2CCNCC2)c(C(F)(F)F)c1`, the inhibition in data set [11] came out at 32.3%; in data set [12], 1%; in [13], 6.7%; in [15], 16.7%. The Stability entry in data set [16] and in [17] was “Stable” each time. The remaining at 0.5 h is 50% in [18] and 80% in data set [19]. For the same compound, the remaining at 1 h in data set [20] was determined as 73%. For the same compound, the IC50 was determined as 0.46 µM in the data set “cells [1]”, 0.61 µM in “cells [2]” and 0.24 µM with MCF7 [3].
As to `CNC(=O)c1cnc2ccc(-c3ccc(N)nc3)cc2c1Nc1ccc(C(C)(C)C#N)cc1`, the IC50 in “cells [1]” was 4.66 µM; in “cells [2]”, 1.74 µM; with MCF7 [3] it was 0.49 µM.
For the compound `COc1ccc(-c2ccc3ncc(C(N)=O)c(Nc4ccc(C(C)(C)C#N)cc4)c3c2)cn1`, the concentration for half-maximal inhibition (IC50) came to 2.57 µM in “cells [1]”, 1.66 µM in “cells [2]” and 1.58 µM in the data set with MCF7 [3].
The corresponding values for `Cn1nccc1-c1ccc2ncc(C(N)=O)c(Nc3ccc(N4CCN(S(C)(=O)=O)CC4)c(C(F)(F)F)c3)c2c1` are 14.7 µM, 7.08 µM and 2.69 µM.
As for `CCC(=O)N1CCN(c2ccc(Nc3c(C(N)=O)cnc4ccc(-c5ccc(N)nc5)cc34)cc2C(F)(F)F)CC1`, the half-inhibitory concentration (IC50) in “cells [1]” turned out to be 2.4 µM; in the data set “cells [2]”, 1.46 µM; with MCF7 [3], 0.57 µM.
